Assay results reported in PMC7668563 (International journal of molecular biology (Edmond, Okla.), 2020).
pIC50: −log10 of the molar value. One block for each compound: values may come before it.

Tests used:
[1] = biological target: T1, apo-human transferrin (apo-hTf) (Homo sapiens, UniProt P02787); experiment: Fluorescence quenching of apo-hTf; format: binding; settings: for biomolecular quenching rate constant kq: kq=Ksv/τ0; for Stern-Volmer quenching constant Ksv / number of binding sites n: pH 7.4; for quenching association constant Ka: pH 7.4, modified Stern-Volmer
Method in brief: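 Intrinsic fluorescence of apo-hTf in Tris-HCl pH 7.4 was titrated with test compound (Tris-HCl/2% DMSO). Conditions: excitation 280 nm, emission 290–500 nm, slits 10/5 nm, 1.0 cm quartz cell, at 296, 303, 310 and 317 K, triplicate titrations. Intensities were corrected for inner filter effect using absorbances at excitation and emission wavelengths. Ksv came from Stern-Volmer plots of F0/F vs [Q]; kq = Ksv/τ0 (τ0 ~1.0×10−8); Ka and n came from the modified Stern-Volmer equation.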

[2] = biological target: T1, apo-human transferrin (apo-hTf); experiment: Fluorescence resonance energy transfer; format: binding; settings: for Förster critical energy transfer distance R0 / binding distance r (donor-acceptor): k^2=2/3, n=1.336, ØD=0.118; for efficiency of energy transfer E: room temperature, 1.0×10^−5 mol L^−1 each
Method in brief: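 Emission spectrum of 1.0×10−5 mol L−1 apo-hTf and absorption spectrum of 1.0×10−5 mol L−1 test compound were recorded in 20 mM Tris-HCl pH 7.4 at room temperature, 260–450 nm, and their spectral overlap determined. E was calculated from apo-hTf fluorescence without and with equimolar test compound. R0 and donor–acceptor distance r came from Förster equations.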

[3] = biological target: T1, apo-human transferrin (apo-hTf); experiment: Far-UV circular dichroism titration of apo-hTf, secondary structure content
Method in brief: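 Apo-hTf (4.0×10−7 mol L−1) in 2 mM Tris-HCl pH 7.4 was titrated with a 1.0×10−3 mol L−1 stock of test compound in Tris-HCl/2% DMSO, to final 0–2.4×10−6 mol L−1. Far-UV CD was recorded from 190–250 nm under nitrogen in a 1.0 cm cell: six scans at 100 nm/min. Baseline was buffer ± DMSO at room temperature. α-Helix was derived from MRE at 208 nm; β-sheet and random coil by the CD-RRG method.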

[4] = system: human breast adenocarcinoma cell line, MCF-7; experiment: MTT cell viability assay on MCF-7, 72 h exposure; format: cell-based; settings: for IC50 (±SD), MCF-7: MCF-7, 72 h of exposure
Method in brief: (§1)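 HT-29 was grown in McCoy's 5A with 10% FBS. MCF-7 was grown in MEM with 10% FBS and 0.01 mg/mL insulin. Both were kept at 37°C, 5% CO2, trypsinized at 70–80% confluency and seeded at 1.5×10^4 cells/well for 24 h. Cells were then exposed for 72 h to test compound in 5% DMSO/95% medium, with DMSO-medium controls. MTT was added as a 2.67 mg/mL solution for 2 h. Formazan was dissolved in 10% Triton X-100/isopropanol and read at A570 minus A620. IC50 came from a sigmoidal fit of viability vs log concentration, eight replicas, triplicate, ±SD.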

[5] = biological target: T1, apo-human transferrin (apo-hTf); experiment: Thermodynamic parameters of apo-hTf complex formation; format: binding; settings: for ∆H° / ∆S°: pH 7.4, from Ksv at 296-317 K
Method in brief: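 Ksv values were obtained from apo-hTf fluorescence quenching at pH 7.4 at 296, 303, 310 and 317 K. ΔH°, ΔS° and ΔG° were derived from linear regression of ln(Ksv) vs 1/T (Van't Hoff equation).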

[6] = system: human colorectal adenocarcinoma cell line, HT-29; experiment: MTT cell viability assay on HT-29, 72 h exposure; format: cell-based; settings: read-out: IC50 (±SD), HT-29, HT-29, 72 h of exposure
Method in brief: as §1

[7] = biological target: T1, apo-human transferrin (apo-hTf); experiment: UV-Vis absorbance titration of apo-hTf; format: binding; settings: for Ka at 280 nm: absorbance at 280 nm; for Association constants, Ka, 280 nm: absorbance of apo-hTf at 280 nm, pH 7.4

T1 sequence (P02787 20-698): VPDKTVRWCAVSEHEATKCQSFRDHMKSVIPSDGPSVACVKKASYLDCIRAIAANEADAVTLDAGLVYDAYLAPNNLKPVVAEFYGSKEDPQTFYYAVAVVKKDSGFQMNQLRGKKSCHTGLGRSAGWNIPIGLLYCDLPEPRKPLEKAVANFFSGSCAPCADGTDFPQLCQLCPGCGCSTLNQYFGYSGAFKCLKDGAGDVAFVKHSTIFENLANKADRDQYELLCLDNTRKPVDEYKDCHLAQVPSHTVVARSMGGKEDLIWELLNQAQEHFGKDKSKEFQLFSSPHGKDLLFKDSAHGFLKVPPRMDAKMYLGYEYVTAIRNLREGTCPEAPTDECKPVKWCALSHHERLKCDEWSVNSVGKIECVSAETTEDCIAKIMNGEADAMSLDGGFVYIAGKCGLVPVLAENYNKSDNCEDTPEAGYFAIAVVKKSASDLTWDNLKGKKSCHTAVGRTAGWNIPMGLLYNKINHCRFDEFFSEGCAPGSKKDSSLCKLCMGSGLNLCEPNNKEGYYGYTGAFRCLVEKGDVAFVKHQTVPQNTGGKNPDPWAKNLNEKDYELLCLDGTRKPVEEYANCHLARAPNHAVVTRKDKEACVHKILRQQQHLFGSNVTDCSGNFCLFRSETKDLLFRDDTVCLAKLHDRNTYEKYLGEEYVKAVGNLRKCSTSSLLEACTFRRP

- biomolecular quenching rate constant kq ([1]; 296 K): 2.523e+12 M⁻¹ s⁻¹
- Stern-Volmer quenching constant Ksv ([1]; 296 K): 25230 M⁻¹
- number of binding sites n ([1]; 296 K): 1.26
- quenching association constant Ka ([1]; 296 K): 325300 M⁻¹
- biomolecular quenching rate constant kq ([1]; 303 K): 2.804e+12 M⁻¹ s⁻¹
- Stern-Volmer quenching constant Ksv ([1]; 303 K): 28040 M⁻¹
- number of binding sites n ([1]; 303 K): 1.27
- quenching association constant Ka ([1]; 303 K): 408100 M⁻¹
- biomolecular quenching rate constant kq ([1]; 310 K): 3.056e+12 M⁻¹ s⁻¹
- Stern-Volmer quenching constant Ksv ([1]; 310 K): 30560 M⁻¹
- number of binding sites n ([1]; 310 K): 1.28
- quenching association constant Ka ([1]; 310 K): 485500 M⁻¹
- biomolecular quenching rate constant kq ([1]; 317 K): 3.323e+12 M⁻¹ s⁻¹
- Stern-Volmer quenching constant Ksv ([1]; 317 K): 33230 M⁻¹
- number of binding sites n ([1]; 317 K): 1.29
- quenching association constant Ka ([1]; 317 K): 562300 M⁻¹
- Förster critical energy transfer distance R0 [2]: 2.56 nm
- binding distance r (donor-acceptor) [2]: 3.04 nm
- efficiency of energy transfer E [2]: 0.26
- other secondary structure content of apo-hTf ([3]; compound concentration 0.4 (M)): 19.5%
- random coil content of apo-hTf ([3]; compound concentration 0.4 (M)): 33.8%
- α-helix content of apo-hTf ([3]; compound concentration 0.4 (M)): 29%
- β-sheet content of apo-hTf ([3]; compound concentration 0.4 (M)): 17.7%
- other secondary structure content of apo-hTf ([3]; compound concentration 0.8 (M)): 19.4%
- random coil content of apo-hTf ([3]; compound concentration 0.8 (M)): 34%
- α-helix content of apo-hTf ([3]; compound concentration 0.8 (M)): 28.7%
- β-sheet content of apo-hTf ([3]; compound concentration 0.8 (M)): 17.9%
- other secondary structure content of apo-hTf ([3]; compound concentration 1.2 (M)): 19.7%
- random coil content of apo-hTf ([3]; compound concentration 1.2 (M)): 34.2%
- α-helix content of apo-hTf ([3]; compound concentration 1.2 (M)): 27.6%
- β-sheet content of apo-hTf ([3]; compound concentration 1.2 (M)): 18.5%
- other secondary structure content of apo-hTf ([3]; compound concentration 1.6 (M)): 19.8%
- random coil content of apo-hTf ([3]; compound concentration 1.6 (M)): 34.4%
- α-helix content of apo-hTf ([3]; compound concentration 1.6 (M)): 26.9%
- β-sheet content of apo-hTf ([3]; compound concentration 1.6 (M)): 18.9%
- other secondary structure content of apo-hTf ([3]; compound concentration 2 (M)): 20.2%
- random coil content of apo-hTf ([3]; compound concentration 2 (M)): 34.6%
- α-helix content of apo-hTf ([3]; compound concentration 2 (M)): 26.2%
- β-sheet content of apo-hTf ([3]; compound concentration 2 (M)): 19%
- other secondary structure content of apo-hTf ([3]; compound concentration 2.4 (M)): 20.4%
- random coil content of apo-hTf ([3]; compound concentration 2.4 (M)): 34.8%
- α-helix content of apo-hTf ([3]; compound concentration 2.4 (M)): 25.4%
- β-sheet content of apo-hTf ([3]; compound concentration 2.4 (M)): 19.4%
- pIC50 ([4]; read-out: IC50 (±SD), MCF-7, MCF-7, 72 h of exposure): 2.89
- ∆G° ([5]; 296 K): -5.963 kcal/mol
- ∆G° ([5]; 303 K): -6.164 kcal/mol
- ∆G° ([5]; 310 K): -6.362 kcal/mol
- ∆G° ([5]; 317 K): -6.561 kcal/mol
- ∆H° [5]: 2.431 kcal/mol
- ∆S° [5]: 118.65 J/mol K
- pIC50 [6]: 3.58
- Ka at 280 nm [7]: 3000 M⁻¹
- Association constants, Ka, 280 nm [7]: 3 10^3 M^−1
SMILES: C1CCCC1.C1CCCC1.[Cl][Nb][Cl] [Cp2NbCl2]

SMILES: [Cl-].[Cl-].[Hf+4].c1cc[cH-]c1.c1cc[cH-]c1 [Cp2HfCl2]
- biomolecular quenching rate constant kq ([1]; 296 K): 1.97e+11 M⁻¹ s⁻¹
- Stern-Volmer quenching constant Ksv ([1]; 296 K): 1970 M⁻¹
- number of binding sites n ([1]; 296 K): 1.15
- quenching association constant Ka ([1]; 296 K): 8900 M⁻¹
- biomolecular quenching rate constant kq ([1]; 303 K): 1.57e+11 M⁻¹ s⁻¹
- Stern-Volmer quenching constant Ksv ([1]; 303 K): 1570 M⁻¹
- number of binding sites n ([1]; 303 K): 1.17
- quenching association constant Ka ([1]; 303 K): 8100 M⁻¹
- biomolecular quenching rate constant kq ([1]; 310 K): 1.36e+11 M⁻¹ s⁻¹
- Stern-Volmer quenching constant Ksv ([1]; 310 K): 1360 M⁻¹
- number of binding sites n ([1]; 310 K): 1.18
- quenching association constant Ka ([1]; 310 K): 7500 M⁻¹
- biomolecular quenching rate constant kq ([1]; 317 K): 1.24e+11 M⁻¹ s⁻¹
- Stern-Volmer quenching constant Ksv ([1]; 317 K): 1240 M⁻¹
- number of binding sites n ([1]; 317 K): 1.19
- quenching association constant Ka ([1]; 317 K): 7000 M⁻¹
- Förster critical energy transfer distance R0 [2]: 6.91 nm
- binding distance r (donor-acceptor) [2]: 9.47 nm
- efficiency of energy transfer E [2]: 0.131
- other secondary structure content of apo-hTf ([3]; compound concentration 0.4 (M)): 19.1%
- random coil content of apo-hTf ([3]; compound concentration 0.4 (M)): 33.7%
- α-helix content of apo-hTf ([3]; compound concentration 0.4 (M)): 29.7%
- β-sheet content of apo-hTf ([3]; compound concentration 0.4 (M)): 17.5%
- other secondary structure content of apo-hTf ([3]; compound concentration 0.8 (M)): 19.1%
- random coil content of apo-hTf ([3]; compound concentration 0.8 (M)): 33.8%
- α-helix content of apo-hTf ([3]; compound concentration 0.8 (M)): 29.5%
- β-sheet content of apo-hTf ([3]; compound concentration 0.8 (M)): 17.6%
- other secondary structure content of apo-hTf ([3]; compound concentration 1.2 (M)): 19.2%
- random coil content of apo-hTf ([3]; compound concentration 1.2 (M)): 33.8%
- α-helix content of apo-hTf ([3]; compound concentration 1.2 (M)): 29.3%
- β-sheet content of apo-hTf ([3]; compound concentration 1.2 (M)): 17.7%
- other secondary structure content of apo-hTf ([3]; compound concentration 1.6 (M)): 19.1%
- random coil content of apo-hTf ([3]; compound concentration 1.6 (M)): 34%
- α-helix content of apo-hTf ([3]; compound concentration 1.6 (M)): 29.1%
- β-sheet content of apo-hTf ([3]; compound concentration 1.6 (M)): 17.8%
- other secondary structure content of apo-hTf ([3]; compound concentration 2 (M)): 19.1%
- random coil content of apo-hTf ([3]; compound concentration 2 (M)): 34%
- α-helix content of apo-hTf ([3]; compound concentration 2 (M)): 29%
- β-sheet content of apo-hTf ([3]; compound concentration 2 (M)): 17.9%
- other secondary structure content of apo-hTf ([3]; compound concentration 2.4 (M)): 19.2%
- random coil content of apo-hTf ([3]; compound concentration 2.4 (M)): 34.1%
- α-helix content of apo-hTf ([3]; compound concentration 2.4 (M)): 28.7%
- β-sheet content of apo-hTf ([3]; compound concentration 2.4 (M)): 18%
- IC50 (±SD), MCF-7 [4]: proliferative activity
- IC50 (±SD), MCF-7 ([4]; listed as Cp^2HfCl^2): Proliferative
- ∆G° ([5]; 296 K): -4.443 kcal/mol
- ∆G° ([5]; 303 K): -4.45 kcal/mol
- ∆G° ([5]; 310 K): -4.46 kcal/mol
- ∆G° ([5]; 317 K): -4.469 kcal/mol
- ∆H° [5]: -4.08 kcal/mol
- ∆S° [5]: 5.13 J/mol K
- pIC50 [6]: 3.25
- Ka at 280 nm [7]: 2110 M⁻¹
- Association constants, Ka, 280 nm [7]: 2.11 10^3 M^−1
